TbMetRS inhib – blocks T. brucei methionyl-tRNA synthetase activity; purified T. brucei MetRS, ATP depletion, Kinase-Glo luminescence; hit rate 0.4% among 360,000; inhibition, % at 11.9 µM;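 active = inhibition above a per-plate cutoff of the control wells' mean inhibition plus 3 SD, cut at about 5.5% in these data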;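 also: 0% = DMSO wells median and 100% = median of wells with control inhibitor compound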
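Test system – parasite MetRS enzyme · Reagent – substrates ATP, L-methionine and bulk Escherichia coli tRNA · Doses – 11.9 µM compound single dose, 0.9% DMSO · Times – 15 min enzyme-compound preincubation, 2 h reaction, 10 min detection, 25 °C · Signal – Kinase-Glo luminescence, ATP depletion format · Controls – DMSO-only wells as low control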
Hep lipid drop – modulators of hepatic lipid droplet formation | AML12 mouse hepatocytes, oleate lipid droplets, BODIPY imaging | hit rate 0.4% among 240,000 | inhibition, % at 6.5 µM | AID 1656;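 active = lipid droplet intensity inhibited by at least 50%, with more than 500 cells counted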
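Test system: AML12 mouse liver cells; schedule: overnight exposure; technique: high-content imaging of BODIPY-stained droplets and DAPI nuclei; read-out: % inhibition of corrected integrated BODIPY droplet signal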
HCV NS3 hel inh – inhibitors of Hepatitis C virus NS3 helicase; NS3 helicase DNA unwinding, Cy5 molecular beacon fluorescence; inhibition, % at 10.9 µM; hit rate 0.56% among 290,000; AID 1800;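 active = inhibition above the mean of all tested compounds plus 3 SD, set per campaign, cut at about 35% in these data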;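 also: 0% = DMSO wells and 100% = thioflavine S control wells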
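Control set: DMSO versus 110 µM thioflavine S; Material: NS3 helicase fragment of HCV; Measured by: Cy5 fluorescence at 0 and 60 min, beacon hairpin quenching; Read-out basis: percent inhibition from t60/t0 fluorescence ratio; Times: reaction time 60 min, 25 °C; Repeats: single replicate; Compound dosing: single dose, 10.9 µM nominal final, DMSO 0.8% final.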
HCV core dimer – blocks dimerization of HCV core protein. TR-FRET GST/Flag-core106 dimerization, 1536-well. inhibition, % at 5 µM. hit rate 0.33% among 300,000. AID 1899;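 active = inhibition above the mean of all tested compounds plus 3 SD, set per screening campaign, cut at about 45% in these data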
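Assay system: GST-tagged and Flag-tagged HCV core protein residues 1-106 / Times: compound-protein-antibody incubation 4 h at 22.5 °C / Signal: time-resolved FRET, ex 340 nm, em 617 and 671 nm / Evaluation: % inhibition based on acceptor/donor emission ratio / Benchmarks: wells lacking GST-core106 and wells with excess unlabelled core106 / Repeats: singlicate, one well per compound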
NS3 helicase cf – HCV NS3 helicase inhibition, confirmation assay; shares compounds with HCV NS3 hel inh; NS3 helicase DNA unwinding, Cy5 molecular beacon fluorescence; inhibition, % at 10.9 µM; hit rate 31% among 1,600; AID 1943;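 active = inhibition above the mean of all tested compounds plus 3 SD, cutoff set per campaign, cut at about 36% in these data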
DNA FID counter – counter-screen for HCV NS3 helicase inhibitors: DNA intercalator displacement; hit rate 4% among 1,600; inhibition, % at 7.9 µM; AID 1945; DNA fluorescent intercalator displacement, fluorescence; shares compounds with HCV NS3 hel inh; in the data active = inhibition above about 37%;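 also: 0% = vehicle and 100% = reference compound; higher means more displacement of ethidium bromide from the DNA hairpin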
DNA FID DR – counter-screen for HCV NS3 helicase inhibitors: DNA intercalator displacement dose response | fluorescent intercalator displacement from DNA, fluorescence | shares compounds with HCV NS3 hel inh | 120 tested, under 10 active | IC50, µM | AID 2172; call rule not given here
Active calls of the source: *. Rows were chosen to be rich in hits. Some 1.3% of all compounds tested hit in one or more screens of this group.

What do the screens show for `O=C(O)c1ccc(-n2nc(C(F)(F)F)c3c2-c2ccoc2CC3)cc1`?
TbMetRS inhib: -0.3; Hep lipid drop: 5.9; HCV NS3 hel inh: 37.0*; HCV core dimer: -0.2; NS3 helicase cf: 51.3*; DNA FID counter: -14.5

Results for CNc1n[nH]c(-c2ccccc2)n1 ?
TbMetRS inhib: -0.1

How did COc1ccc(CCNC(=O)c2ccc3nc(-c4ccco4)c(-c4ccco4)nc3c2)cc1OC do in these assays?
TbMetRS inhib: -0.6; HCV NS3 hel inh: 51.6*; HCV core dimer: 57.4*; NS3 helicase cf: 41.3*; DNA FID counter: -7.9

Results for O=C(Nc1nc(-c2cccc([N+](=O)[O-])c2)cs1)c1cccc([N+](=O)[O-])c1C(=O)O ?
TbMetRS inhib: 0.1; Hep lipid drop: 2.2; HCV NS3 hel inh: 22.0; HCV core dimer: -2.2

Results for O=C(O)CN1C(=O)/C(=C\c2cc(Br)ccc2OCc2ccc([N+](=O)[O-])cc2)SC1=S ?
TbMetRS inhib: 1.5; Hep lipid drop: -31.2; HCV NS3 hel inh: 56.0*; HCV core dimer: 26.2; NS3 helicase cf: 65.8*; DNA FID counter: 56.1*

What do the screens show for `O=C(O)c1ccccc1OC(=O)C12CC3CC(CC(C3)C1)C2`?
TbMetRS inhib: -0.2; Hep lipid drop: -9.6; HCV NS3 hel inh: -0.4; HCV core dimer: -3.1

What do the screens show for `CCOc1cccc(C2C(C(=O)c3ccc(C)o3)=C(O)C(=O)N2Cc2ccccc2)c1` (stereo not drawn)?
TbMetRS inhib: -0.2; Hep lipid drop: -0.6; HCV NS3 hel inh: 62.0*; NS3 helicase cf: 78.6*; DNA FID counter: -28.6; DNA FID DR: >79.4

What do the screens show for `CCOc1ccc(NC(=O)c2cc3cc4ccc(OC)cc4nc3o2)cc1`?
TbMetRS inhib: 0.0; Hep lipid drop: -3.8; HCV NS3 hel inh: 5.6; HCV core dimer: 14.9

Results for O=C(COC(=O)Cc1c(F)cccc1Cl)Nc1ccc2[nH]c(=O)[nH]c2c1 ?
TbMetRS inhib: -0.3

How did CCCCNS(=O)(=O)C1CCS(=O)(=O)C1 (stereo not drawn) do in these assays?
TbMetRS inhib: -0.6; Hep lipid drop: 1.5; HCV NS3 hel inh: -0.6; HCV core dimer: -5.9

Results for Clc1cccc(-c2sc(Nc3ccccc3)n[n+]2-c2ccccc2)c1Cl ?
TbMetRS inhib: -0.3; HCV NS3 hel inh: 69.4*; HCV core dimer: -12.2; NS3 helicase cf: 9.3; DNA FID counter: 19.9

How did Cc1c(C(=O)c2ccc(F)cc2F)c2ccccn2c1CCC#N do in these assays?
TbMetRS inhib: -0.5; Hep lipid drop: -39.7; HCV NS3 hel inh: 49.0*; HCV core dimer: -18.1; NS3 helicase cf: -7.3; DNA FID counter: 14.1

Results for COc1ccc(S(=O)(=O)N2CCCCCC2)cc1N ?
TbMetRS inhib: -2.0; Hep lipid drop: 7.4; HCV NS3 hel inh: 6.6; HCV core dimer: -4.4

How did c1ccc(OCCNc2nc(NCC3CC3)nc3ccsc23)cc1 do in these assays?
TbMetRS inhib: -0.3

How did CC(C)C(=O)NC(=S)Nc1ccc(S(=O)(=O)NC2CCCCC2)cc1 do in these assays?
TbMetRS inhib: 0.1; Hep lipid drop: -7.3; HCV NS3 hel inh: 9.3; HCV core dimer: 4.1

Results for O=C(O)C1Nc2c(O)cccc2C2C=CCC12 (stereo not drawn) ?
TbMetRS inhib: 0.1; Hep lipid drop: -7.0; HCV NS3 hel inh: 58.2*; HCV core dimer: 50.5*; NS3 helicase cf: 110.3*; DNA FID counter: 13.7; DNA FID DR: >79.4

How did O=C(O)C1Nc2ccc(Br)cc2C2C=CCC12 (stereo not drawn) do in these assays?
TbMetRS inhib: -0.2; Hep lipid drop: -4.1; HCV NS3 hel inh: 42.7*; HCV core dimer: 23.4; NS3 helicase cf: 88.2*; DNA FID counter: -3.8

What do the screens show for `O=C(/C=C1\C(=O)Nc2ccccc21)/C=C1\C(=O)Nc2ccccc21`?
TbMetRS inhib: -0.1; Hep lipid drop: 6.6; HCV NS3 hel inh: 54.5*; NS3 helicase cf: 9.2; DNA FID counter: 29.1

How did COc1cccc(C(=O)CC(=O)C(=O)Nc2cc(OC)ccc2OC)c1 do in these assays?
TbMetRS inhib: 0.8; HCV NS3 hel inh: 30.2; HCV core dimer: 0.9
